Experimental data published in ChEMBL document CHEMBL5653623 (J Pharmacol Exp Ther, 2015).
Calls of active or inactive are those of the source. No cut-off for these calls is given here.

How the values were obtained:
Mus musculus [1] = assay: Effect on behavioral phenotype in 8 weeks old MitoPark mouse assessed as locomotor activity at 30 mg/kg/day administered for 3 weeks and measured after 60 mins by truScan photo beam activity system analysis; type: functional, organism-based
Summary of the method: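 MitoPark mice, 5 weeks old, were allocated by baseline 60-min LMA to untreated diet or diet targeting 30 mg/kg/day (reformulated every 3 weeks). Wild-type littermates received vehicle diet. Body weight and food intake were recorded weekly. 60-min LMA (distance, rearing) was run at 8, 11, 14 and 17 weeks of age.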

[2] = AUC in C57Bl/6 mouse at 10 mg/kg, po measured after 480 mins by LC-MS/MS analysis; type: ADME, organism-based; details: in vivo
Summary of the method: (§1)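 Male C57Bl/6 mice (20-25 g) given a single IV dose (2 mg/kg) or oral dose (10 mg/kg). Blood was sampled at 5, 15, 30, 60, 120, 240, 360 and 480 min and plasma prepared by centrifugation. Plasma drug levels were measured by LC/MS/MS. Values are mean (CV%), N=3.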

[3] = target: 5-hydroxytryptamine receptor 2B (Homo sapiens, UniProt P41595); assay: Inhibition of serotonin 5-HT2B (unknown origin)
Chain of 5-hydroxytryptamine receptor 2B (P41595 whole entry): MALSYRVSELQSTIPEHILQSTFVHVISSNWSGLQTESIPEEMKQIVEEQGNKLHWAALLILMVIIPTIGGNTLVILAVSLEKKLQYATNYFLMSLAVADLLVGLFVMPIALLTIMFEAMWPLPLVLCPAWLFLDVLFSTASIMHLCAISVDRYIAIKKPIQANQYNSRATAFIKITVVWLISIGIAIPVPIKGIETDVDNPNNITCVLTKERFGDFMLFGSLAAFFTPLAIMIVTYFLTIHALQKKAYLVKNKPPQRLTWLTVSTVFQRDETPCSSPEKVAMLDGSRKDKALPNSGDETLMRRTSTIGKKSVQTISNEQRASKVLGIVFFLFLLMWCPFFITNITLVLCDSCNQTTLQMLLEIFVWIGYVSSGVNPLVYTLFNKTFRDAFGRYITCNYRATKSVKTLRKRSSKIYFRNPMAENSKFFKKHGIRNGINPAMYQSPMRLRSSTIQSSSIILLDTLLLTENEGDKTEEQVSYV
Summary of the method: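 Radioligand binding selectivity screen was run at 10 μM, mean of three determinations. Where inhibition exceeded 50%, full concentration-displacement curves were run in triplicate and IC50 was obtained by nonlinear least-squares regression.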

[4] = target: Dual specificity protein kinase CLK2 (Homo sapiens, UniProt P49760); assay: Inhibition of CLK2 (unknown origin)
Chain of Dual specificity protein kinase CLK2 (P49760 whole entry): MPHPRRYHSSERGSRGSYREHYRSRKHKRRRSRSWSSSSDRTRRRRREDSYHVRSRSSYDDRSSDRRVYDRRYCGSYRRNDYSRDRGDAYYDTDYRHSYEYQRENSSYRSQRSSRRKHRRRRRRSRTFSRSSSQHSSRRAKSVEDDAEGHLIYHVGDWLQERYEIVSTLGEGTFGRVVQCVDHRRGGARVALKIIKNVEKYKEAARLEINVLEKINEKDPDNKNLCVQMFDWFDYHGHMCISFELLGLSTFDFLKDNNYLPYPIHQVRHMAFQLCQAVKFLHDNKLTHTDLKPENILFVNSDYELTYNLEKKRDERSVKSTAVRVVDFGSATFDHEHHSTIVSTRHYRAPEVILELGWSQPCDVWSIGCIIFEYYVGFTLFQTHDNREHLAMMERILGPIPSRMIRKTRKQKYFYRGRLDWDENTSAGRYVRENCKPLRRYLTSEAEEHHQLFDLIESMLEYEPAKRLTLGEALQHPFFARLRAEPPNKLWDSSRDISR

Mus musculus [5] = assay: Effect on behavioral changes in 14 weeks old MitoPark mouse striatum assessed as DOPAC level at 30 mg/kg/day by HPLC analysis; type: functional
Summary of the method: (§2)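 Striatum from MitoPark mice on diet targeting 30 mg/kg/day or vehicle diet (wild-type littermate controls) was homogenized by sonication in 0.1 M acid at 0.1 g/mL. Samples were held 60 min at 4 °C and centrifuged. Dopamine, DOPAC and HVA were measured by HPLC with electrochemical detection against a 3,4-DHBA internal standard and standard curves. Mean ± SEM.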

[6] = target: Leucine-rich repeat serine/threonine-protein kinase 2 (Mus musculus) (UniProt Q5S006); assay: In vivo inhibition of LRRK2 in 20 weeks old MitoPark mouse lung assessed as reduction in total LRRK2 protein level at 30 mg/kg/day administered for 15 weeks by Western blotting analysis; type: functional, organism-based
Chain of Leucine-rich repeat serine/threonine-protein kinase 2 (Mus musculus) (Q5S006 whole entry): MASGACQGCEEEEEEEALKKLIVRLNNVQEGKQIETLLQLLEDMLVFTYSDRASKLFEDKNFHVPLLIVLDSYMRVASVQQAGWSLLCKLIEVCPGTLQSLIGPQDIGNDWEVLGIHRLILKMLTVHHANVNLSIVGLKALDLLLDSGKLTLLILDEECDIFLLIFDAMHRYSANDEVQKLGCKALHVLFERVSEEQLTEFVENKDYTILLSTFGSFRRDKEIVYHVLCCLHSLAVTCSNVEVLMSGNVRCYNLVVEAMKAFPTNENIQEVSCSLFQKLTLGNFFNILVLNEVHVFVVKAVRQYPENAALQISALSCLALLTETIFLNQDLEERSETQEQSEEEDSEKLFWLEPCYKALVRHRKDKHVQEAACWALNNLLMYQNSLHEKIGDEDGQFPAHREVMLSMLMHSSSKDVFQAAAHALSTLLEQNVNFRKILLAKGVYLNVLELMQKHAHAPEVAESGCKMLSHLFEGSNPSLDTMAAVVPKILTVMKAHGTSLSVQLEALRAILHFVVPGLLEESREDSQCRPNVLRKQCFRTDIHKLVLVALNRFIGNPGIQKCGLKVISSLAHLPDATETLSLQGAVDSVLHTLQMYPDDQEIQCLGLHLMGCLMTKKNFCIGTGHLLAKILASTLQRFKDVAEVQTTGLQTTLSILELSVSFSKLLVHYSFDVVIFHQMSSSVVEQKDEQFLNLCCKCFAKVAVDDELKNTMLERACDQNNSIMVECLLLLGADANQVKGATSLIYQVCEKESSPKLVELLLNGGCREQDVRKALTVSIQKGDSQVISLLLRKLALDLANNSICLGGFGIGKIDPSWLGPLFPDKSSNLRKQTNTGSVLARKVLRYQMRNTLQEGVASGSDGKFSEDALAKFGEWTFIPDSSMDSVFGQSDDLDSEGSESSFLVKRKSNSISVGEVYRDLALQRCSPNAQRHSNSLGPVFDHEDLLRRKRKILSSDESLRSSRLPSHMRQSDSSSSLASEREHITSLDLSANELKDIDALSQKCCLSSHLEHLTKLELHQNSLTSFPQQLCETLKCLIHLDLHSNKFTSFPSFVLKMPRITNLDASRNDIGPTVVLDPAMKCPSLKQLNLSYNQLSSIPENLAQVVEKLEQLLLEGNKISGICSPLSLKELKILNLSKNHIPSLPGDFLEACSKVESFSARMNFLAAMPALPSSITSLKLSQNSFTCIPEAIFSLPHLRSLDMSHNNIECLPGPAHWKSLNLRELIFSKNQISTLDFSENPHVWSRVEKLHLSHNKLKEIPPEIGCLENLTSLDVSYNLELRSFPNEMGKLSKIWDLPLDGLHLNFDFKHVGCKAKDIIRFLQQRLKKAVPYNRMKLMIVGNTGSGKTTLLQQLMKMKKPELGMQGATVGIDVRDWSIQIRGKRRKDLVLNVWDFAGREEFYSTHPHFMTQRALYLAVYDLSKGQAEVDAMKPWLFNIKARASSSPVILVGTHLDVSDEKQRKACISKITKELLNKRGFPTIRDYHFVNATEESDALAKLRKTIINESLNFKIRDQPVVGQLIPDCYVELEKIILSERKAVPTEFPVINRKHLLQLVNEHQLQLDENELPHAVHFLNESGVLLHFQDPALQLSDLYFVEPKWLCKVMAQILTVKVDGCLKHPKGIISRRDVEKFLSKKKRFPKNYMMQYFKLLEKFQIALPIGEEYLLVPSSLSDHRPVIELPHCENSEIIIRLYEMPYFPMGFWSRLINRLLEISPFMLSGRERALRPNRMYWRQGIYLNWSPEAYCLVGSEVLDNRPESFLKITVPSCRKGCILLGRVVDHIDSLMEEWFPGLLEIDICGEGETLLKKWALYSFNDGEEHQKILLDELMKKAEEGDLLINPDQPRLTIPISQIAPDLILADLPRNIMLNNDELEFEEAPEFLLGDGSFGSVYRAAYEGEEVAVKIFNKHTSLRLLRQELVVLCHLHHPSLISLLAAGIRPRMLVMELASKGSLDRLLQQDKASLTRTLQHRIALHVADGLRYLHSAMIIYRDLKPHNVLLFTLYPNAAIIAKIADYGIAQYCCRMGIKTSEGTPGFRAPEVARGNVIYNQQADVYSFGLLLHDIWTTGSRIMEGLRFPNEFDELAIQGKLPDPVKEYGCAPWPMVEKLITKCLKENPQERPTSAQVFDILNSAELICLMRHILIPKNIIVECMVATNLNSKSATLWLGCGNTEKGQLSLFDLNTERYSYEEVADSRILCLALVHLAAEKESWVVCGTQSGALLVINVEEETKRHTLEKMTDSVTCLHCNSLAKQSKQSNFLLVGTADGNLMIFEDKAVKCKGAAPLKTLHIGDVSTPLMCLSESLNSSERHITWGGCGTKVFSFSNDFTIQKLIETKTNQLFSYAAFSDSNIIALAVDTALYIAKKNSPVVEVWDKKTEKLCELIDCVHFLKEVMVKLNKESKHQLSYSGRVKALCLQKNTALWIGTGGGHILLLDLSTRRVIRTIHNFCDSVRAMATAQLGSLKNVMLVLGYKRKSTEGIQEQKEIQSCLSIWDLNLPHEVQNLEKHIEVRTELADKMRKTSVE
Summary of the method: (§3)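 MitoPark mice on drug-containing diet targeted to 30 mg/kg/day from 5 weeks of age, with the diet reformulated every 3 weeks to hold the target. Untreated-diet MitoPark and wild-type littermate controls. Killed by CO2 at 20 weeks of age. Lung and kidney taken from 5 mice per group for pSer935 and total LRRK2 immunoblots.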

[7] = Unbound fraction in C57Bl/6 mouse plasma; type: ADME, cell-free
Summary of the method: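 Plasma and brain binding were determined by equilibrium dialysis at 1 μM.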

[8] = Cmax in C57Bl/6 mouse at 2 mg/kg, iv measured after 480 mins by LC-MS/MS analysis; type: ADME, organism-based; details: in vivo; summary of the method: as §1
[9] = Unbound brain concentration in C57Bl/6 mouse administered for 11 days; type: ADME, tissue-based; details: in vivo, 264 h, dose 3-100 mg/kg, time 11 day
Summary of the method: (§4)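 Male C57Bl/6 mice, singly housed on a reversed 12 h light cycle, were fed diet formulated to give 3, 10, 30, 60 or 120 mg/kg/day (assumes 3 g/day intake) or untreated diet for 11 days. Body weight and food intake were monitored. Spontaneous locomotion and rearing were recorded over 60 min. On day 11, mice were euthanized 4, 8 or 24 h after dark onset and plasma and brain drug levels measured; n = 5 per group.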

[10] = Toxicity in C57Bl/6 mouse assessed as lower food intake measured after 1 to 3 days; details: in vivo, time 1-3 day; summary of the method: as §4
[11] = Effect on spontaneous locomotor activity in C57Bl/6 mouse assessed as distance traveled administered for 11 days by truScan photo beam activity system analysis; type: toxicity; details: in vivo, 264 h, time 11 day; summary of the method: as §4
[12] = target: Leucine-rich repeat serine/threonine-protein kinase 2 (Mus musculus) (UniProt Q5S006); assay: In vivo inhibition of LRRK2 in C57Bl/6 mouse kidney assessed as total LRRK2 protein level at 10 to 120 mg/kg administered for 11 days and measured after 8 hrs by Western blotting analysis; type: functional, organism-based; details: dose 10-120 mg/kg, time 11.0 day
Summary of the method: (§5)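 Same 11-day in-diet design in male C57Bl/6 mice: 3-120 mg/kg/day or untreated diet, killed 4, 8 or 24 h after dark-cycle onset, n = 5 per group. Kidneys dissected for Western blot of pSer935 and total LRRK2, with total LRRK2 detected by MJFF-2 antibody.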

[13] = target: Leucine-rich repeat serine/threonine-protein kinase 2 (Mus musculus) (UniProt Q5S006); assay: In vivo inhibition of LRRK2 in C57Bl/6 mouse brain assessed as reduction in pSer935 LRRK2 administered for 11 days and measured after 4 hrs by Western blotting analysis; type: functional, organism-based; details: dose 3-120 mg/kg, time 11.0 day
Summary of the method: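 Male C57Bl/6 mice, singly housed on a reversed light cycle. Fed drug diet targeted to 3, 10, 30, 60 or 120 mg/kg/day (assuming 3 g/day intake), or untreated diet, for 11 days. Killed 4, 8 or 24 h after dark-cycle onset, n = 5 per group. Cortex immunoblotted for pSer935/total LRRK2 and total LRRK2/GAPDH. Total LRRK2 detected with MJFF2 antibody.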

Mus musculus [14] = assay: Effect on behavioral changes in 8 weeks old MitoPark mouse striatum assessed as dopamine level at 30 mg/kg/day administered for 3 weeks by HPLC analysis; type: functional; summary of the method: as §2
[15] = target: Leucine-rich repeat serine/threonine-protein kinase 2 (Mus musculus) (UniProt Q5S006); assay: In vivo inhibition of LRRK2 in 20 weeks old MitoPark mouse kidney assessed as reduction in pSer935 LRRK2 level at 30 mg/kg/day administered for 15 weeks by Western blotting analysis; type: functional, organism-based; summary of the method: as §3
[16] = target: Leucine-rich repeat serine/threonine-protein kinase 2 (Mus musculus) (UniProt Q5S006); assay: In vivo inhibition of LRRK2 in C57Bl/6 mouse kidney assessed as total LRRK2 protein level administered for 11 days and measured after 4 hrs by Western blotting analysis; type: functional, organism-based; details: dose 3-120 mg/kg, time 11.0 day; summary of the method: as §5

AUC at 8 h [2]: 1.5 µM·h
IC50 [3]: 1200 nM
IC50 [4]: 605 nM
inhibition [6]: Active
fraction unbound [7]: 0.008
Cmax [8]: 716 nM
Drug uptake(free) [9]: Dose-Dependent Effect
inhibition [12]: Active
inhibition [13]: Dose-Dependent Effect
inhibition [15]: Active
inhibition [16]: Dose-Dependent Effect
SMILES: C[C@@H]1CN(c2cc(-c3n[nH]c4ccc(OC5(C)CC5)cc34)ncn2)C[C@H](C)O1 [MLi-2]
Activity (Mus musculus [1]): Active
Activity (Mus musculus [5]): 7521 ng/g
Activity [10]: Toxic
Activity [11]: Non-Toxic
Activity (Mus musculus [14]): 1114 ng/g
